The results in this text go back to ChEMBL document CHEMBL4138162, “Design and synthesis of small molecule agonists of EphA2 receptor” (Eur J Med Chem, 2018).

Each structure is given as a SMILES string. Activity calls are given as the source filed them. No cut-off for these calls is given here.

Ephrin type-A receptor 2 (Homo sapiens), sequence (P29317 whole entry): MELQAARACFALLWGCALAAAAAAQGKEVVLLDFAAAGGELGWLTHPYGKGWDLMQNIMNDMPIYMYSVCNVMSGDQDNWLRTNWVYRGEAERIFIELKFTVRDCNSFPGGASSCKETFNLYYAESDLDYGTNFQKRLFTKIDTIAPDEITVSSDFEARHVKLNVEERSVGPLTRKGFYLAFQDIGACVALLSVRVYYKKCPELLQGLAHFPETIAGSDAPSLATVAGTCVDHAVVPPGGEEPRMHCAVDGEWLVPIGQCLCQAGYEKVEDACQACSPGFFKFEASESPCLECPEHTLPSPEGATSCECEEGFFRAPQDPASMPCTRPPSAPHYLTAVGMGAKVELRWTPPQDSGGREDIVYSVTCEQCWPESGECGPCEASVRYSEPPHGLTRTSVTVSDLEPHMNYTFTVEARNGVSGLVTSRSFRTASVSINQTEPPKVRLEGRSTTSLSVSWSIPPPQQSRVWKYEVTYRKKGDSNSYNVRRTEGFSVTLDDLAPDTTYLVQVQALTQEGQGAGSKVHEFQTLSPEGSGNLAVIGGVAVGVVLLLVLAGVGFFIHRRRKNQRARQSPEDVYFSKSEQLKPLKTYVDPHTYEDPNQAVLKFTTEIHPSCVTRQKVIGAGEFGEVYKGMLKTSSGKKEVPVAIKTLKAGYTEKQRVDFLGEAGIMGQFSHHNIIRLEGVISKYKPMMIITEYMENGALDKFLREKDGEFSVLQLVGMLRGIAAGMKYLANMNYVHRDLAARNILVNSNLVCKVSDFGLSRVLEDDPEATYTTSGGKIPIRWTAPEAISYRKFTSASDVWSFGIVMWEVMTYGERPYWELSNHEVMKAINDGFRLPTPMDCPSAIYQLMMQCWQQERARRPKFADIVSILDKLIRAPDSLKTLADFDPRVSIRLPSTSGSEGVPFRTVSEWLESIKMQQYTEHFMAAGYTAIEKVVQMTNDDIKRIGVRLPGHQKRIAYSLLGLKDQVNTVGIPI

The first assay concerns the target Ephrin type-A receptor 2 (Homo sapiens) (UniProt P29317). Description: Binding affinity to EphA2 in human MDA-MB-231 cells assessed as induction of EphA2 receptor internalization at 0.4 uM after 1 hr by immunofluorescence microscopy. The class given is cell-based. The gist of the method:
(§1)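 MDA-MB-231 cells on fibronectin-coated coverslips, 24–48 h after seeding, treated 1 h with compound (0.4–50 µM) in 0.5% DMSO. Cells were then PFA-fixed on ice, permeabilized with NP-40 and immunostained with anti-EphA2 (D7) plus Alexa Fluor 488 secondary, with DAPI counterstain. Surface versus intracellular EphA2 was judged by fluorescence microscopy. Three independent repeats.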
`COc1cc2nc(N3CCN(C(=O)CCCCCCCCCCC(=O)N4CCN(c5nc(N)c6cc(OC)c(OC)cc6n5)CC4)CC3)nc(N)c2cc1OC`: the result was Active.

For another assay the target is unchanged. Description: Agonist activity against EphA2 (unknown origin) overexpressed in MDA-MB-231-A2 cells assessed as increase in phosphorylated EphA2 levels at 2 to 50 uM after 30 mins by immunoprecipitation and immunoblot assay relative to 50 uM doxazosin. It counts as cell-based. An outline of the steps:
(§2)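 MDA-MB-231 cells stably overexpressing EphA2 (kept in 1 µg/ml puromycin) were plated at 100,000 cells/well, grown 24 h, then treated 30 min with compound (2, 10, 50 µM; DMSO stock at 200× final, 0.5% DMSO vehicle). Lysates in modified RIPA were immunoprecipitated with ephrin-A1-Fc on Protein G beads. Blots were probed for pEphA/B and EphA2, and pEphA2/total EphA2 was quantified by band densitometry.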
Turning to `CSc1ccc(C(=O)N2CCN(C(=O)c3ccc(SC)cc3)CC2)cc1`, the outcome was inactive.
Still for that read-out and setting: the entry for `COc1cc2nc(N3CCN(C(=O)C4CCCCC4)CC3)nc(N)c2cc1OC` is “inactive”.
On to `COc1cc2nc(N3CCN(C(=O)c4cccs4)CC3)nc(N)c2cc1OC`, for which the result was inactive.
For the molecule `COc1ccc(CC(=O)N2CCN(c3nc(N)c4cc(OC)c(OC)cc4n3)CC2)cc1`, the outcome was Active.
With `COc1cc2nc(N3CCN(C(=O)C4COc5ccccc5O4)CC3)nc(NC(C)=O)c2cc1OC` (centres undefined), the result was inactive.
The same measure, in the same setting: the entry for `COc1cccc(CC(=O)N2CCN(c3nc(N)c4cc(OC)c(OC)cc4n3)CC2)c1` is “Active”; for `CCCC(=O)N1CCN(c2nc(N)c3cc(OC)c(OC)cc3n2)CC1` it is “inactive”.
As to `COc1cc2nc(N3CCN(C(=O)c4ccc(-c5ccccc5)cc4)CC3)nc(N)c2cc1OC`, the outcome was Active.
The same measure, in the same setting: the value for `CCc1ccc(C(=O)N2CCN(c3nc(N)c4cc(OC)c(OC)cc4n3)CC2)cc1` was “Active”; that for `COc1cc2nc(N3CCN(C(=O)C(C)c4ccccc4)CC3)nc(N)c2cc1OC` (centres undefined) was “Active”; that for `COc1cc2nc(N3CCN(C(=O)c4ccc(Cl)c([N+](=O)[O-])c4)CC3)nc(N)c2cc1OC` was “inactive”.
Same read-out and setting: the entry for `COc1cc2nc(N3CCN(C(=O)CCCCCCCCCCC(=O)N4CCN(c5nc(N)c6cc(OC)c(OC)cc6n5)CC4)CC3)nc(N)c2cc1OC` is “Active”; for `COc1cc2nc(N3CCN(C(=O)c4ccc5ccccc5c4)CC3)nc(N)c2cc1OC` it is “Active”.
On the same count and under the same terms, the value for `COc1cc2nc(N3CCN(C(=O)CCCCC(=O)N4CCN(c5nc(N)c6cc(OC)c(OC)cc6n5)CC4)CC3)nc(N)c2cc1OC` was “inactive”; that for `COc1cc2nc(N3CCN(C(=O)c4ccc(Br)cc4)CC3)nc(N)c2cc1OC` was “Active”.
Regarding `COc1cc2nc(N3CCN(C(=O)c4ccncc4)CC3)nc(N)c2cc1OC`, the outcome was inactive.
The same measure, in the same setting: the value for `COc1cc2nc(N3CCN(C(=O)Cc4ccc5ccccc5c4)CC3)nc(N)c2cc1OC` was “Active”; that for `CCC(=O)N1CCN(c2nc(N)c3cc(OC)c(OC)cc3n2)CC1` was “inactive”.
Same read-out and setting: the entry for `COc1cc2nc(N3CCN(C(=O)c4ccc5c(c4)OCO5)CC3)nc(N)c2cc1OC` is “Active”.
Still for that read-out and setting: the entry for `CCCCCC(=O)N1CCN(c2nc(N)c3cc(OC)c(OC)cc3n2)CC1` is “inactive”; for `COc1cc2nc(N3CCN(C(=O)Cc4ccc(OCc5ccccc5)cc4)CC3)nc(N)c2cc1OC` it is “Active”.
For the molecule `COc1cc2nc(N3CCN(C(C)=O)CC3)nc(N)c2cc1OC`, the outcome was inactive.
Still for that read-out and setting: the entry for `COc1cc2nc(N3CCN(C(=O)Cc4ccc(OCc5ccccc5)cc4)CC3)nc(N3CCCCC3)c2cc1OC` is “inactive”; for `COc1cc2nc(N3CCN(C(=O)c4ccccn4)CC3)nc(N)c2cc1OC` it is “inactive”; for `COc1ccc(C(=O)N2CCN(c3nc(N)c4cc(OC)c(OC)cc4n3)CC2)cc1` it is “inactive”.
Same read-out and setting: the entry for `COc1cc2nc(N3CCN(C(=O)Cc4ccc(OCc5ccccc5)cc4)CC3)nc(NC(C)=O)c2cc1OC` is “inactive”; for `COc1cc2nc(N3CCN(C(=O)Cc4ccc(OCc5ccccc5)cc4)CC3)nc(N3CCCC3)c2cc1OC` it is “inactive”.
Still for that read-out and setting: the entry for `COc1cc2nc(N3CCN(C(=O)c4ccno4)CC3)nc(N)c2cc1OC` is “inactive”; for `COc1cc2nc(N3CCN(C(=O)c4ccco4)CC3)nc(N)c2cc1OC` it is “inactive”.
Regarding `COc1cc2nc(N3CCN(C(=O)Cc4ccccc4)CC3)nc(N)c2cc1OC`, the result was Active.
On the same count and under the same terms, the value for `CCOc1cc2nc(N3CCN(C(=O)Cc4ccc(OCc5ccccc5)cc4)CC3)nc(N)c2cc1OCC` was “inactive”; that for `COc1ccc(C(=O)N2CCN(C(=O)c3ccc(OC)cc3)CC2)cc1` was “inactive”; that for `COc1cc2nc(N3CCN(C(=O)c4ccc(I)cc4)CC3)nc(N)c2cc1OC` was “Active”.

Another assay shares this target. As to the kind of experiment: Binding affinity to EphA2 in human MDA-MB-231 cells assessed as induction of EphA2 receptor internalization at 50 uM after 1 hr by immunofluorescence microscopy. It counts as cell-based. The gist of the method:
as §1
For the molecule `COc1cc2nc(N3CCN(C(=O)C4COc5ccccc5O4)CC3)nc(N)c2cc1OC` (centres undefined), the result was Active.

Another assay has the same target. Description: Agonist activity against EphA2 (unknown origin) overexpressed in MDA-MB-231-A2 cells assessed as increase in phosphorylated EphA2 levels at 50 uM after 30 mins by immunoprecipitation and immunoblot assay. It counts as cell-based. An outline of the steps:
as §2
Consider `COc1cc2nc(N3CCN(C(=O)CCCCCCCCCCC(=O)N4CCN(c5nc(N)c6cc(OC)c(OC)cc6n5)CC4)CC3)nc(N)c2cc1OC`, for which the outcome was Active.

In another assay the test system is MDA-MB-231. Description: Anticlonogenic activity against human MDA-MB-231 cells up to 10 uM after 14 days by crystal violet staining-based assay. The class given is functional, cell-based. An outline of the steps:
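Parental MDA-MB-231 cells, 1000/well, cultured 24 h, then exposed to 0, 0.08, 0.4, 2 or 10 µM compound in 0.5% DMSO for 14 days. Colonies were fixed in 4% paraformaldehyde, rinsed in 20% methanol and stained with 0.5% crystal violet. Three independent experiments.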
Consider `COc1cc2nc(N3CCN(C(=O)CCCCCCCCCCC(=O)N4CCN(c5nc(N)c6cc(OC)c(OC)cc6n5)CC4)CC3)nc(N)c2cc1OC`, for which the result was Active.
On the same count and under the same terms, the entry for `CCCCCC(=O)N1CCN(c2nc(N)c3cc(OC)c(OC)cc3n2)CC1` is “Active”.
The same measure, in the same setting: the entry for `COc1cc2nc(N3CCN(C(=O)Cc4ccc(OCc5ccccc5)cc4)CC3)nc(N)c2cc1OC` is “Active”.
